Test results as given in ChEMBL document CHEMBL1123417, “New structure-activity relationships of the quinolone antibacterials using the target enzyme. The development and application of a DNA gyrase assay” (J Med Chem, 1986).
≈ marks a conversion by molar mass, not a printed value.

Tests used:
DNA gyrase = DNA gyrase (Escherichia coli, UniProt P0AES4+P0AES6); test: Inhibitory concentration in supercoiling inhibition Escherichia coli DNA gyrase assay; type: protein-complex assay; settings: read-out: I50 (converted)
Procedure, shortened: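 Gyrase A and B subunits purified from E. coli H560, each titrated to fully supercoil relaxed Col E1 plasmid (~0.3 μg/mL). Drug in 0.1 N KOH, 40 min at 30 °C, then ATP for 10 min. SDS/proteinase K quench, 1% agarose gel, ethidium stain. Serial dilutions start at 200 μg/mL. I50 is the mean of the initial-inhibition and 100%-inhibition concentrations.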

Staphylococcus aureus = test: Antibacterial activity against Staphylococcus aureus (H228)
Klebsiella pneumoniae = test: Antibacterial activity against Klebsiella pneumonia (MGH-2)
Streptococcus pneumoniae = test: Antibacterial activity against Streptococcus pneumoniae (SV-1)
Escherichia coli [1] = test: Antibacterial activity against Escherichia coli (vogel)
[2] = target: DNA gyrase (Escherichia coli) (UniProt P0AES6+P0AES4)
Escherichia coli [3] = test: Antibacterial activity against Escherichia coli (H560)
Pseudomonas aeruginosa = test: Antibacterial activity against Pseudomonas aeruginosa (UI-18)

SMILES | IC50 (DNA gyrase) [µM] | MIC (Staphylococcus aureus) [mg/L] | MIC (Klebsiella pneumoniae) [mg/L] | MIC (Streptococcus pneumoniae) [mg/L] | MIC (Escherichia coli [1]) [mg/L] | gyrase cleavage conc [2] [µg/mL] | MIC (Escherichia coli [3]) [mg/L] | MIC (Pseudomonas aeruginosa) [mg/L]
CCn1cc(C(=O)O)c(=O)c2cc(F)c(N3CCNCC3)c(F)c21 | 18.7 | 3.1 (≈ 9.19 µM) | 0.1 (≈ 0.296 µM) | 3.1 (≈ 9.19 µM) | 0.2 (≈ 0.593 µM) | 1 | 0.1 (≈ 0.296 µM) | 1.6 (≈ 4.74 µM)
CCn1cc(C(=O)O)c(=O)c2cc(F)c(N3CCSC3)nc21 | 201 | 0.05 (≈ 0.155 µM) | 0.4 (≈ 1.24 µM) | 1.6 (≈ 4.95 µM) | 0.1 (≈ 0.309 µM) | 5 | 0.4 (≈ 1.24 µM) | 1.6 (≈ 4.95 µM)
CN1CCN(c2c(F)cc3c(=O)c(C(=O)O)cn(CCF)c3c2F)CC1 [FLEROXACIN] | 10.3 | – | – | – | – | 2.5 | – | –
CCn1cc(C(=O)O)c(=O)c2cnc(N3CCNCC3)nc21 [PIPEMIDIC ACID] | > 330 | – | – | – | – | 50 | – | –
CNn1cc(C(=O)O)c(=O)c2cc(F)c(N3CCN(C)CC3)cc21 [AMIFLOXACIN] | 18.8 | 1.6 (≈ 4.79 µM) | 0.2 (≈ 0.598 µM) | 12.5 (≈ 37.4 µM) | 0.1 (≈ 0.299 µM) | – | – | 0.8 (≈ 2.39 µM)
CCn1cc(C(=O)O)c(=O)c2cc(F)c(-n3cccc3)cc21 [IRLOXACIN] | 93.2 | 0.4 (≈ 1.33 µM) | 1.6 (≈ 5.33 µM) | 12.5 (≈ 41.6 µM) | 1.6 (≈ 5.33 µM) | 2.5 | 1.6 (≈ 5.33 µM) | 12.5 (≈ 41.6 µM)
CCn1cc(C(=O)O)c(=O)c2cc(F)c(N3CCCC3)nc21 | 16.4 | 0.2 (≈ 0.655 µM) | 3.1 (≈ 10.2 µM) | 3.1 (≈ 10.2 µM) | 3.1 (≈ 10.2 µM) | 2.5 | 0.4 (≈ 1.31 µM) | 6.3 (≈ 20.6 µM)
CCn1nc(C(=O)O)c(=O)c2cc3c(cc21)OCO3 [CINOXACIN] | > 381 | – | – | – | – | 43 | – | –
COn1cc(C(=O)O)c(=O)c2cc3c(cc21)OCO3 [MILOXACIN] | 190 | 6.3 (≈ 23.9 µM) | 0.2 (≈ 0.76 µM) | 100 (≈ 380 µM) | 0.4 (≈ 1.52 µM) | 10 | 0.4 (≈ 1.52 µM) | 12.5 (≈ 47.5 µM)
CCn1cc(C(=O)O)c(=O)c2cc3c(cc21)OCO3 [OXOLINIC ACID] | 95.7 | – | – | – | – | 10 | – | –
CCn1cc(C(=O)O)c(=O)c2cc(F)c(N3CCCC3)cc21 | 85.4 | 0.8 (≈ 2.63 µM) | > 100 | 12.5 (≈ 41.1 µM) | 1.6 (≈ 5.26 µM) | 5 | 1.6 (≈ 5.26 µM) | > 100
CCn1cc(C(=O)O)c(=O)c2cc(F)c(N3CCNCC3)nc21 [ENOXACIN] | 87.4 | – | – | – | – | 5 | – | –
CCn1cc(C(=O)O)c(=O)c2ccc(-c3ccncc3)cc21 [ROSOXACIN] | > 34 | 0.4 (≈ 1.36 µM) | 0.4 (≈ 1.36 µM) | 12.5 (≈ 42.5 µM) | 0.2 (≈ 0.68 µM) | 2.5 | 0.2 (≈ 0.68 µM) | 6.3 (≈ 21.4 µM)
CCn1cc(C(=O)O)c(=O)c2cnc(N3CCCC3)nc21 [PIROMIDIC ACID] | > 347 | – | – | – | – | 38 | – | –
